# Experimental data reported in ChEMBL document CHEMBL3244377, “Synthesis and biochemical evaluation of nucleosides of naphthoquinone heterocycles” (J Med Chem, 1977).
# Activity calls are given as the source filed them. The rule behind the calls is not given here.
# How the values were obtained:
# [1] = molecular target: T1, Hypoxanthine-guanine phosphoribosyltransferase (Mus musculus) (UniProt P00493); experiment: Inhibition of hypoxanthine phosphoribosyltransferase in mouse Ehrlich ascites tumor cells assessed as decrease in purine nucleotide biosynthesis using [14C]hypoxanthine as substrate at 100 uM incubated for 20 mins followed by substrate addition for 60 mins by thin layer chromatography
# T1 sequence (whole entry): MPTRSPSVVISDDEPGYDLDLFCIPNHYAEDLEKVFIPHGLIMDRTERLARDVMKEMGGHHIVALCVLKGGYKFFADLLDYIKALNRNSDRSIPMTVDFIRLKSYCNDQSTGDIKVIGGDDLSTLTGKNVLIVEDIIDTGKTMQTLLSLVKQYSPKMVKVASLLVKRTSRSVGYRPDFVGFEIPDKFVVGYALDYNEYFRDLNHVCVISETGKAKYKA
# Procedure, shortened: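 Ehrlich ascites tumor cell suspensions were preincubated 20 min with compound at 100 μM. [14C]Hypoxanthine was then added at 100 μM for a further 60 min. Cells were disrupted, and adenine and guanine nucleotides were resolved by TLC. Radioactivity in individual nucleotides of treated cells was compared with untreated cells to derive apparent purine-metabolism enzyme rates and their inhibition.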
# Human alphaherpesvirus 1 = experiment: Antiviral activity against Herpes simplex virus 1 by tissue culture assay; format: functional, organism-based
# Human respirovirus 3 = experiment: Antiviral activity against Parainfluenza virus 3 by tissue culture assay; format: functional, organism-based
# Human rhinovirus A13 = experiment: Antiviral activity against Rhinovirus 13 by tissue culture assay; format: functional
inhibition [1],Structure (SMILES),Activity (Human alphaherpesvirus 1),Activity (Human respirovirus 3),Activity (Human rhinovirus A13)
1%,O=C1c2ccccc2C(=O)c2[nH]nnc21,inactive,inactive,inactive
5%,O=C1c2ccccc2C(=O)c2[nH]ncc21,inactive,inactive,inactive
72%,O=C1c2ccccc2C(=O)c2nn([C@@H]3O[C@H](CO)[C@@H](O)[C@H]3O)nc21,inactive,inactive,inactive
68%,O=C1c2ccccc2C(=O)c2c1ncn2[C@@H]1O[C@H](CO)[C@@H](O)[C@H]1O,inactive,inactive,inactive
82%,O=C1c2ccccc2C(=O)c2[nH]cnc21,inactive,inactive,inactive
0%,O=C1c2ccccc2C(=O)c2nn([C@@H]3O[C@H](CO)[C@@H](O)[C@H]3O)cc21,inactive,inactive,inactive
